Only some compounds are listed: those with a hit (about 5.6% of all), similar ones and a draw of the others.
MPTP block: blocks calcium-induced mitochondrial swelling. isolated mouse mitochondria, Ca2+ swelling absorbance, 30 min. inhibition, % at 10 µM. 1.4% of 360,000 active. AID 602449;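 active = inhibition of 50% or more, scaled per plate between neutral and stimulator controls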;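 note: 0% = DMSO wells given calcium and 100% = 1 mM EGTA wells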
NR3A LBD binder: modulates the human NR3A ligand-binding domain | NR3A LBD differential scanning fluorimetry, Tm shift; 0% = protein alone, 100% = glycine-bound protein | 2.5% of 340,000 active | Tm shift relative to glycine control, % at 25 µM;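 active = melting temperature shift of at least 10% of the positive control shift, at one fixed dose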
CHOP UPR activ: apoptotic UPR (CHOP) activation; AID 449763; CHO-CHOP luciferase reporter, luminescence; percent of tunicamycin response over DMSO baseline; 0.34% of 330,000 active; activation, % at 10 µM;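 active = at 10 µM dose, activation of 40% or more, normalized to positive control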;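 note: 100% = tunicamycin at 10 µg/mL and 0% = DMSO alone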
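Material: CHO-CHOP cells, stable luciferase reporter of PERK-eIF2a-CHOP signalling; quantity: 500 reporter cells seeded per well; buffer or medium: F12 medium containing 10% fetal bovine serum; compound: one dose, 10 µM in 0.5% DMSO; incubation: 6 h compound treatment, 37 °C; measured by: Steady-Glo luciferase luminescence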
CHOP inh: inhibitors of CHOP induction in ER stress response; CHO-K1 CHOP-promoter luciferase, tunicamycin-induced, 15-18 h; inhibition, % at 10 µM; 3.8% of 220,000 active; AID 2732;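 active = compounds that reduced the stress-induced luciferase reporter signal by more than about 70% of percent inhibition, limit read from the data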;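 note: 0% = tunicamycin plus vehicle and 100% = wells without tunicamycin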
UPR XBP1 act: adaptive UPR (XBP1) activation; CHO-XBP1 luciferase reporter, IRE1-XBP1 UPR activation, luminescence; percent of tunicamycin response, DMSO as zero; activation, % at 20 µM; 0.33% of 330,000 active;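 active = versus positive control, 20 µM dose yields 30% or more activation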;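 note: 100% = tunicamycin at 10 µg/mL and 0% = DMSO only wells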
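assay system = CHO-XBP1 luciferase reporter cells | amount = 1000 cells/well | buffer or medium = F12 plus 10% FBS | compound dosing = single point, 20 µM final compound, 1% DMSO | incubation = 16-18 h cell attachment at 37 °C, then 6 h compound exposure | detection = Steady-Glo luminescence read | controls = tunicamycin 10 µg/mL and vehicle-only wells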
aDG glyco up: increases alpha dystroglycan glycosylation; Pro5-aDG cells, alpha-DG glycosylation AlphaScreen (IIH6); 0% Pro5, 100% B10-LARGE cell signal; activation, % at 10 µM; 0.22% of 360,000 active; AID 624168;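 active = activation of at least 8% versus controls, or a plate z-score of at least 8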;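 note: Pro5 are CHO cells carrying HIG-tagged alpha-DG that lacks glycosylation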
The depositor's hits bear a star.

`O=C1c2cccc3cccc(c23)C(=O)N1OS(=O)(=O)c1ccccc1` gave MPTP block 1, NR3A LBD binder 2, CHOP UPR activ -2, CHOP inh 32, UPR XBP1 act 4 and aDG glyco up 0.
O=C(COc1ccccc1)Nc1cccc(-c2nc3cc4ccccc4cc3[nH]2)c1 was read as MPTP block 31, NR3A LBD binder 26*, CHOP UPR activ 11, CHOP inh 71*, UPR XBP1 act 19 and aDG glyco up 0.
`O=[N+]([O-])c1ccc(Nc2cccc(F)c2)nc1` gave MPTP block 6, NR3A LBD binder 25*, CHOP UPR activ 0, CHOP inh 18, UPR XBP1 act -1 and aDG glyco up 0.
For O=[N+]([O-])c1ccn(-c2nc(-c3cccs3)cc(C(F)(F)F)n2)n1 the results were MPTP block 0, NR3A LBD binder 0, CHOP UPR activ 5, CHOP inh 14, UPR XBP1 act 4 and aDG glyco up 0.
For COc1ccc(N2C(=O)CSC23C(=O)N2c4c(cccc43)C(C)=CC2(C)C)cc1 (stereo not given) the results were MPTP block 0, NR3A LBD binder -3, CHOP UPR activ -1, CHOP inh 75*, UPR XBP1 act 3 and aDG glyco up 0.
`N#Cc1ccc(-c2nc3ccc(Cl)cn3c2Cc2ccsc2)cc1` gave MPTP block -2 and aDG glyco up 2.
COc1ccc(C(C(=O)NC2CCCCC2)N(C(=O)CCl)c2ccc(OC)cc2)cc1 (stereo not given) was read as MPTP block 2, NR3A LBD binder -11, CHOP UPR activ 36, CHOP inh 9, UPR XBP1 act -1 and aDG glyco up 0.
Screening COc1cc(C(=O)NN=Cc2ccc(N(C)C)cc2)cc(OC)c1OC returned MPTP block 1 and aDG glyco up 0.
For O=C(Nc1ccc([N+](=O)[O-])cc1)N1CCN(C(=O)C2CCCO2)CC1 (stereo not given) the results were MPTP block 0, NR3A LBD binder -1, CHOP UPR activ 4, UPR XBP1 act -2 and aDG glyco up 0.
Screening C(=C/c1nccc2c1[nH]c1ccccc12)/c1ccc2c(c1)OCO2 returned MPTP block 16, NR3A LBD binder 13*, CHOP inh -9 and aDG glyco up 0.
`CCN(CC)CCNC(=O)CCc1c(C)nc2c(c(C)nn2-c2ccc(C)c(C)c2)c1C` gave MPTP block 3, NR3A LBD binder 0, CHOP UPR activ 1, UPR XBP1 act -2 and aDG glyco up 0.
For Cc1cc(NC(=O)Cn2nc(-c3ccccc3F)ccc2=O)ccc1-n1cnnn1 the results were MPTP block -2, NR3A LBD binder 1, CHOP UPR activ 0, CHOP inh 72*, UPR XBP1 act -2 and aDG glyco up 0.
Screening CC1(C)COC(Cc2ccccc2)=N1 returned MPTP block 0 and aDG glyco up 0.
`CC1(c2nnnn2Cc2ccccc2)CCC(=O)N1CC1CCCCC1` (stereo not given) gave MPTP block -1 and aDG glyco up 0.
`FC(F)(F)c1cc(-c2cccs2)nc(-n2cc(Cl)cn2)n1` gave MPTP block 0, NR3A LBD binder -1, CHOP UPR activ 0, CHOP inh 85*, UPR XBP1 act 2 and aDG glyco up 0.
Screening COc1cccc(-c2cc(C(=O)Nc3ccc4c(c3)OCO4)no2)c1 returned MPTP block 2, NR3A LBD binder 15*, CHOP UPR activ 4, UPR XBP1 act 2 and aDG glyco up 0.
Cc1ccc(C(=O)N2CCN(c3ncccn3)CC2)cc1S(=O)(=O)N1CCCCC1 was read as MPTP block 0, NR3A LBD binder -2, CHOP UPR activ 4, CHOP inh 25, UPR XBP1 act 2 and aDG glyco up 0.
Screening COc1ccc2cc3c(N)nn(C(=O)c4ccc(F)cc4)c3nc2c1 returned MPTP block 0, NR3A LBD binder -1, CHOP UPR activ 0, CHOP inh 67, UPR XBP1 act -1 and aDG glyco up 0.
`C=C(C)C1CC=C(C)/C(=N/NC(=O)COc2ccccc2Cl)C1` (stereo not given) gave MPTP block -2, NR3A LBD binder -5, CHOP UPR activ -1, CHOP inh 61, UPR XBP1 act -1 and aDG glyco up 0.
O=C(N/N=C/c1ccc[nH]1)c1cc2ccccc2cc1O was read as MPTP block 0, NR3A LBD binder 11*, CHOP UPR activ 5, UPR XBP1 act 9 and aDG glyco up 0.
Screening O=C(COC(=O)c1cc([N+](=O)[O-])ccc1N1CCOCC1)NCCc1ccccc1 returned MPTP block -1, NR3A LBD binder 16*, CHOP UPR activ 1, UPR XBP1 act 2 and aDG glyco up 0.
`Cc1nc(-c2cccnc2)sc1C(=O)Nc1ccc(Cl)cc1` gave MPTP block 6, NR3A LBD binder -4, CHOP UPR activ 0, CHOP inh 81*, UPR XBP1 act -3 and aDG glyco up 0.
O=C(COC(=O)c1cc(C(F)(F)F)cc(C(F)(F)F)c1)NCc1ccc(Cl)cc1 was read as MPTP block 1, NR3A LBD binder -14, CHOP UPR activ 0, CHOP inh 73*, UPR XBP1 act 4 and aDG glyco up 0.
For O=C(N1CCN(c2ccccc2F)CC1)C12CC3CC(CC(C3)C1)C2 the results were MPTP block -1, NR3A LBD binder 1, CHOP UPR activ 0, CHOP inh -21, UPR XBP1 act 0 and aDG glyco up 0.
For CCN(CC)S(=O)(=O)c1ccc(C)c(NC(=O)COc2ccc(Cl)cc2Br)c1 the results were MPTP block 3, NR3A LBD binder -3, CHOP UPR activ 6, CHOP inh 74*, UPR XBP1 act 3 and aDG glyco up 0.
CCOC(=O)C1=CN(Cc2cccc(F)c2)S(=O)(=O)N(CC)C1c1ccc(C(F)(F)F)cc1 (stereo not given) was read as MPTP block 1, NR3A LBD binder 4, CHOP UPR activ 12, UPR XBP1 act 1 and aDG glyco up 0.
Screening Cc1ccc(Cn2ccc(NC(=O)CCSc3nc(-c4ccco4)cc(C(F)(F)F)n3)n2)cc1 returned MPTP block -3, NR3A LBD binder -1, CHOP UPR activ 0, CHOP inh 90*, UPR XBP1 act 2 and aDG glyco up 0.
O=C1ON=C(c2ccccc2)/C1=C/c1ccc(O)cc1 was read as MPTP block 2, NR3A LBD binder 5, CHOP UPR activ 10, UPR XBP1 act 7 and aDG glyco up 0.

Screens: PubChem, several laboratories
